Converted amounts (≈) assume the structure as drawn.
The compounds below were run on Candida albicans (assay: Antifungal activity against Candida albicans Berkout KCCM 50235 after 1 day by twofold broth dilution method). Conditions: Berkout KCCM 50235, 24 h.
Format: functional
Method in brief: (§1)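 Two-fold broth dilution in modified Sabouraud dextrose broth. Inoculum about 1 × 10⁵ cells/mL. Test agents at final concentrations from 0.2 to 50.0. Incubated at 37 °C, and MIC read after 1 day. Fluconazole and 5-fluorocytosine served as standard agents.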

Row | SMILES | MIC
1 | CCOC(=O)c1c(N)oc2c1c(Sc1cccc(Cl)c1)c(O)c1ncncc12 | 50 µg/mL (≈ 120 µM)
2 | CCOC(=O)c1c(N)oc2c1c(Sc1ccc(F)c(F)c1)c(O)c1ncncc12 | 3.2 µg/mL (≈ 7.67 µM)
3 | O=C1C(Sc2cccc(F)c2)=C(Sc2cccc(F)c2)C(=O)c2ncncc21 | 6.3 µg/mL (≈ 15.3 µM)
4 | O=C1C(Sc2ccc(Br)cc2)=C(Sc2ccc(Br)cc2)C(=O)c2ncncc21 | 6.3 µg/mL (≈ 11.8 µM)
5 | O=C1C(Sc2ccc(F)cc2F)=C(Sc2ccc(F)cc2F)C(=O)c2ncncc21 | 6.3 µg/mL (≈ 14 µM)
6 | O=C1C(Sc2ccc(F)cc2)=C(Sc2ccc(F)cc2)C(=O)c2ncncc21 | 1.6 µg/mL (≈ 3.88 µM)
7 | Cc1cccc(SC2=C(Sc3cccc(C)c3)C(=O)c3ncncc3C2=O)c1 | 3.2 µg/mL (≈ 7.91 µM)
8 | O=C1C(Sc2ccc(F)c(F)c2)=C(Sc2ccc(F)c(F)c2)C(=O)c2ncncc21 | 12.5 µg/mL (≈ 27.9 µM)
9 | O=C1C(SCCO)=C(SCCO)C(=O)c2ncncc21 | 25 µg/mL (≈ 80 µM)
10 | OC(Cn1cncn1)(Cn1cncn1)c1ccc(F)cc1F [FLUCONAZOLE] | 50 µg/mL (≈ 163 µM)
11 | Nc1nc(=O)[nH]cc1F [FLUCYTOSINE] | 3.2 µg/mL (≈ 24.8 µM)
12 | CCOC(=O)c1c(N)oc2c1c(Sc1ccc(Cl)cc1)c(O)c1ncncc12 | 25 µg/mL (≈ 60.1 µM)
13 | CCOC(=O)c1c(N)oc2c1c(SCC)c(O)c1ncncc12 | 50 µg/mL (≈ 150 µM)

What follows are compounds tested on Candida tropicalis (assay: Antifungal activity against Candida tropicalis Berkout KCCM 50662 after 1 day by twofold broth dilution method). Conditions: Berkout KCCM 50662, 24 h.
Format: functional
Method in brief: as §1

Row | SMILES | MIC
14 | CCOC(=O)c1c(N)oc2c1c(Sc1cccc(Cl)c1)c(O)c1ncncc12 | 25 µg/mL (≈ 60.1 µM)
15 | CCOC(=O)c1c(N)oc2c1c(Sc1ccc(F)c(F)c1)c(O)c1ncncc12 | 3.2 µg/mL (≈ 7.67 µM)
16 | O=C1C(Sc2cccc(F)c2)=C(Sc2cccc(F)c2)C(=O)c2ncncc21 | 25 µg/mL (≈ 60.6 µM)
17 | O=C1C(Sc2ccc(Br)cc2)=C(Sc2ccc(Br)cc2)C(=O)c2ncncc21 | 50 µg/mL (≈ 93.6 µM)
18 | O=C1C(Sc2ccc(F)cc2F)=C(Sc2ccc(F)cc2F)C(=O)c2ncncc21 | 6.3 µg/mL (≈ 14 µM)
19 | O=C1C(Sc2ccc(F)cc2)=C(Sc2ccc(F)cc2)C(=O)c2ncncc21 | 6.3 µg/mL (≈ 15.3 µM)
20 | Cc1cccc(SC2=C(Sc3cccc(C)c3)C(=O)c3ncncc3C2=O)c1 | 12.5 µg/mL (≈ 30.9 µM)
21 | O=C1C(Sc2ccc(F)c(F)c2)=C(Sc2ccc(F)c(F)c2)C(=O)c2ncncc21 | 6.3 µg/mL (≈ 14 µM)
22 | O=C1C(SCCO)=C(SCCO)C(=O)c2ncncc21 | > 50 µg/mL
23 | OC(Cn1cncn1)(Cn1cncn1)c1ccc(F)cc1F [FLUCONAZOLE] | 6.3 µg/mL (≈ 20.6 µM)
24 | Nc1nc(=O)[nH]cc1F [FLUCYTOSINE] | 3.2 µg/mL (≈ 24.8 µM)
25 | CCOC(=O)c1c(N)oc2c1c(Sc1ccc(Cl)cc1)c(O)c1ncncc12 | 50 µg/mL (≈ 120 µM)
26 | CCOC(=O)c1c(N)oc2c1c(SCC)c(O)c1ncncc12 | 25 µg/mL (≈ 75 µM)

What follows are compounds tested on Pichia kudriavzevii (assay: Antifungal activity against Candida krusei Berkout KCCM 11655 after 1 day by twofold broth dilution method). Conditions: Berkout KCCM 11655, 24 h.
Format: functional
Method in brief: as §1

Row | SMILES | MIC
27 | CCOC(=O)c1c(N)oc2c1c(Sc1cccc(Cl)c1)c(O)c1ncncc12 | 50 µg/mL (≈ 120 µM)
28 | CCOC(=O)c1c(N)oc2c1c(Sc1ccc(F)c(F)c1)c(O)c1ncncc12 | 6.3 µg/mL (≈ 15.1 µM)
29 | O=C1C(Sc2cccc(F)c2)=C(Sc2cccc(F)c2)C(=O)c2ncncc21 | 12.5 µg/mL (≈ 30.3 µM)
30 | O=C1C(Sc2ccc(Br)cc2)=C(Sc2ccc(Br)cc2)C(=O)c2ncncc21 | 6.3 µg/mL (≈ 11.8 µM)
31 | O=C1C(Sc2ccc(F)cc2F)=C(Sc2ccc(F)cc2F)C(=O)c2ncncc21 | 12.5 µg/mL (≈ 27.9 µM)
32 | O=C1C(Sc2ccc(F)cc2)=C(Sc2ccc(F)cc2)C(=O)c2ncncc21 | 12.5 µg/mL (≈ 30.3 µM)
33 | Cc1cccc(SC2=C(Sc3cccc(C)c3)C(=O)c3ncncc3C2=O)c1 | 25 µg/mL (≈ 61.8 µM)
34 | O=C1C(Sc2ccc(F)c(F)c2)=C(Sc2ccc(F)c(F)c2)C(=O)c2ncncc21 | 12.5 µg/mL (≈ 27.9 µM)
35 | O=C1C(SCCO)=C(SCCO)C(=O)c2ncncc21 | 12.5 µg/mL (≈ 40 µM)
36 | OC(Cn1cncn1)(Cn1cncn1)c1ccc(F)cc1F [FLUCONAZOLE] | 25 µg/mL (≈ 81.6 µM)
37 | Nc1nc(=O)[nH]cc1F [FLUCYTOSINE] | 6.3 µg/mL (≈ 48.8 µM)
38 | CCOC(=O)c1c(N)oc2c1c(Sc1ccc(Cl)cc1)c(O)c1ncncc12 | 50 µg/mL (≈ 120 µM)
39 | CCOC(=O)c1c(N)oc2c1c(SCC)c(O)c1ncncc12 | 25 µg/mL (≈ 75 µM)

The compounds below were run on Cryptococcus neoformans (assay: Antifungal activity against Cryptococcus neoformans KCCM 50564 after 1 day by twofold broth dilution method). Conditions: KCCM 50564, 24 h.
Format: functional
Method in brief: as §1

Row | SMILES | MIC
40 | CCOC(=O)c1c(N)oc2c1c(Sc1cccc(Cl)c1)c(O)c1ncncc12 | 12.5 µg/mL (≈ 30.1 µM)
41 | CCOC(=O)c1c(N)oc2c1c(Sc1ccc(F)c(F)c1)c(O)c1ncncc12 | 6.3 µg/mL (≈ 15.1 µM)
42 | O=C1C(Sc2cccc(F)c2)=C(Sc2cccc(F)c2)C(=O)c2ncncc21 | 1.6 µg/mL (≈ 3.88 µM)
43 | O=C1C(Sc2ccc(Br)cc2)=C(Sc2ccc(Br)cc2)C(=O)c2ncncc21 | 12.5 µg/mL (≈ 23.4 µM)
44 | O=C1C(Sc2ccc(F)cc2F)=C(Sc2ccc(F)cc2F)C(=O)c2ncncc21 | 1.6 µg/mL (≈ 3.57 µM)
45 | O=C1C(Sc2ccc(F)cc2)=C(Sc2ccc(F)cc2)C(=O)c2ncncc21 | 1.6 µg/mL (≈ 3.88 µM)
46 | Cc1cccc(SC2=C(Sc3cccc(C)c3)C(=O)c3ncncc3C2=O)c1 | 0.8 µg/mL (≈ 1.98 µM)
47 | O=C1C(Sc2ccc(F)c(F)c2)=C(Sc2ccc(F)c(F)c2)C(=O)c2ncncc21 | 6.3 µg/mL (≈ 14 µM)
48 | O=C1C(SCCO)=C(SCCO)C(=O)c2ncncc21 | 6.3 µg/mL (≈ 20.2 µM)
49 | OC(Cn1cncn1)(Cn1cncn1)c1ccc(F)cc1F [FLUCONAZOLE] | 6.3 µg/mL (≈ 20.6 µM)
50 | Nc1nc(=O)[nH]cc1F [FLUCYTOSINE] | 12.5 µg/mL (≈ 96.8 µM)
51 | CCOC(=O)c1c(N)oc2c1c(Sc1ccc(Cl)cc1)c(O)c1ncncc12 | 6.3 µg/mL (≈ 15.1 µM)
52 | CCOC(=O)c1c(N)oc2c1c(SCC)c(O)c1ncncc12 | 12.5 µg/mL (≈ 37.5 µM)

What follows are compounds tested on Aspergillus niger (assay: Antifungal activity against Aspergillus niger KCTC 1231 after 2 days by twofold broth dilution method). Conditions: KCTC 1231, 48 h.
Format: functional
Method in brief: (§2)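 Two-fold broth dilution in modified Sabouraud dextrose broth. Inoculum about 1 × 10⁵ cells/mL. Test agents at final concentrations from 0.2 to 50.0. Incubated at 37 °C, and MIC read after 2 days. Fluconazole and 5-fluorocytosine served as standard agents.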

Row | SMILES | MIC
53 | CCOC(=O)c1c(N)oc2c1c(Sc1cccc(Cl)c1)c(O)c1ncncc12 | 25 µg/mL (≈ 60.1 µM)
54 | CCOC(=O)c1c(N)oc2c1c(Sc1ccc(F)c(F)c1)c(O)c1ncncc12 | 12.5 µg/mL (≈ 29.9 µM)
55 | O=C1C(Sc2cccc(F)c2)=C(Sc2cccc(F)c2)C(=O)c2ncncc21 | 25 µg/mL (≈ 60.6 µM)
56 | O=C1C(Sc2ccc(Br)cc2)=C(Sc2ccc(Br)cc2)C(=O)c2ncncc21 | 3.2 µg/mL (≈ 5.99 µM)
57 | O=C1C(Sc2ccc(F)cc2F)=C(Sc2ccc(F)cc2F)C(=O)c2ncncc21 | 12.5 µg/mL (≈ 27.9 µM)
58 | O=C1C(Sc2ccc(F)cc2)=C(Sc2ccc(F)cc2)C(=O)c2ncncc21 | 3.2 µg/mL (≈ 7.76 µM)
59 | Cc1cccc(SC2=C(Sc3cccc(C)c3)C(=O)c3ncncc3C2=O)c1 | 1.6 µg/mL (≈ 3.96 µM)
60 | O=C1C(Sc2ccc(F)c(F)c2)=C(Sc2ccc(F)c(F)c2)C(=O)c2ncncc21 | 12.5 µg/mL (≈ 27.9 µM)
61 | O=C1C(SCCO)=C(SCCO)C(=O)c2ncncc21 | 25 µg/mL (≈ 80 µM)
62 | OC(Cn1cncn1)(Cn1cncn1)c1ccc(F)cc1F [FLUCONAZOLE] | 25 µg/mL (≈ 81.6 µM)
63 | Nc1nc(=O)[nH]cc1F [FLUCYTOSINE] | 6.3 µg/mL (≈ 48.8 µM)
64 | CCOC(=O)c1c(N)oc2c1c(Sc1ccc(Cl)cc1)c(O)c1ncncc12 | 3.2 µg/mL (≈ 7.69 µM)
65 | CCOC(=O)c1c(N)oc2c1c(SCC)c(O)c1ncncc12 | 3.2 µg/mL (≈ 9.6 µM)

Each compound was assayed on Aspergillus flavus (assay: Antifungal activity against Aspergillus flavus KCCM 11899 after 2 days by twofold broth dilution method). Conditions: KCCM 11899, 48 h.
Format: functional
Method in brief: as §2

Row | SMILES | MIC
66 | CCOC(=O)c1c(N)oc2c1c(Sc1cccc(Cl)c1)c(O)c1ncncc12 | 12.5 µg/mL (≈ 30.1 µM)
67 | CCOC(=O)c1c(N)oc2c1c(Sc1ccc(F)c(F)c1)c(O)c1ncncc12 | 3.2 µg/mL (≈ 7.67 µM)
68 | O=C1C(Sc2cccc(F)c2)=C(Sc2cccc(F)c2)C(=O)c2ncncc21 | 25 µg/mL (≈ 60.6 µM)
69 | O=C1C(Sc2ccc(Br)cc2)=C(Sc2ccc(Br)cc2)C(=O)c2ncncc21 | 6.3 µg/mL (≈ 11.8 µM)
70 | O=C1C(Sc2ccc(F)cc2F)=C(Sc2ccc(F)cc2F)C(=O)c2ncncc21 | 6.3 µg/mL (≈ 14 µM)
71 | O=C1C(Sc2ccc(F)cc2)=C(Sc2ccc(F)cc2)C(=O)c2ncncc21 | 3.2 µg/mL (≈ 7.76 µM)
72 | Cc1cccc(SC2=C(Sc3cccc(C)c3)C(=O)c3ncncc3C2=O)c1 | 6.3 µg/mL (≈ 15.6 µM)
73 | O=C1C(Sc2ccc(F)c(F)c2)=C(Sc2ccc(F)c(F)c2)C(=O)c2ncncc21 | 1.6 µg/mL (≈ 3.57 µM)
74 | O=C1C(SCCO)=C(SCCO)C(=O)c2ncncc21 | 25 µg/mL (≈ 80 µM)
75 | OC(Cn1cncn1)(Cn1cncn1)c1ccc(F)cc1F [FLUCONAZOLE] | 25 µg/mL (≈ 81.6 µM)
76 | Nc1nc(=O)[nH]cc1F [FLUCYTOSINE] | 6.3 µg/mL (≈ 48.8 µM)
77 | CCOC(=O)c1c(N)oc2c1c(Sc1ccc(Cl)cc1)c(O)c1ncncc12 | 6.3 µg/mL (≈ 15.1 µM)
78 | CCOC(=O)c1c(N)oc2c1c(SCC)c(O)c1ncncc12 | 6.3 µg/mL (≈ 18.9 µM)
